Measurements of several laboratories.
Target: Serine/threonine-protein kinase PLK2 (PLK2, Homo sapiens, UniProt Q9NYY3)

| Compound | observed | mode | technique | concentration | measurement | result |
| --- | --- | --- | --- | --- | --- | --- |
| COc1cc(Nc2c(C#N)cnc3cc(OCCCN4CCN(C)CC4)c(OC)cc23)c(Cl)cc1Cl | cell-free assay | – | – | 0.5 µM | remaining signal | 100% |
| Cc1ccc(C(=O)Nc2ccc(CN3CCN(C)CC3)c(C(F)(F)F)c2)cc1C#Cc1cnc2cccnn12 | enzyme activity | inhibitor | – | 23.5 nM | remaining activity | 94% |
| CCCS(=O)(=O)Nc1ccc(F)c(C(=O)c2c[nH]c3ncc(-c4ccc(Cl)cc4)cc23)c1F | enzyme activity | inhibitor | – | 1 µM | inhibition | < 10% |
| CCOc1cc(-c2nncn2C)ccc1Nc1ncc2cc(C)nc(NCC(C)(C)C)c2n1 | enzyme activity | inhibitor | FRET | 1 µM | inhibition | < 15% |
| O=C(Nc1cnn(-c2csc(C(=O)NC3COC3)c2)c1)Nc1c(F)cccc1Cl | enzyme activity | inhibitor | – | 5 µM | remaining activity | 100% |
| CO[C@@H](C)c1c(Nc2ccc([C@@H](N(C)C(=O)C3CCS(=O)(=O)CC3)C(F)(F)F)cc2)cnc2cc(Cl)nn12 | cell-free assay | – | competition with immobilised ligand | 1 µM | remaining binding | 100% |
| COc1cc(-c2cc(-c3ccc(N4CCNCC4)cc3)cnc2C)cc(OC)c1OC | enzyme activity | inhibitor | – | 0.1 µM | inhibition | 7% |
| N#CCCc1ccc2c(c1)-c1[nH]c3ccc([N+](=O)[O-])cc3c1CC(=O)N2 | cell-free assay | – | – | 0.5 µM | remaining signal | 99% |
| CN1CC(Oc2cnc(C#N)cc2-c2ccn3nc(NC(=O)C4CC4)cc3c2)C1 | enzyme activity | inhibitor | – | 1 µM | inhibition | 1% |
| COc1cccc(CNC(=O)c2nc3scc(COCc4ccc(C(=O)O)cc4)c3c(=O)[nH]2)c1 | cell-free assay | – | competition with immobilised ligand | 1 µM | remaining binding | 56.7% |
| Cc1ccc(NC(=O)c2ccc(C)c(C(F)(F)F)c2)cc1C#Cc1nn(C2CCC(O)CC2)c2ncnc(N)c12 (stereo not drawn) | cell-free assay | – | – | 10 µM | remaining signal | 109% |
| COc1cc2ncnc(Nc3ccc(Oc4ccccc4)cc3C)c2cc1OC | enzyme activity | inhibitor | – | 1 µM | inhibition | 5% |
| Cc1ccc(Nc2nccc(N(C)c3ccc4c(C)n(C)nc4c3)n2)cc1S(N)(=O)=O | enzyme activity | inhibitor | – | 10 µM | inhibition | -4% |
| O=C(O)c1cc(-c2ccc(C3CCNCC3)cc2)c2ccc(-c3ccc(C(F)(F)F)cc3)cc2c1 | cell-free assay | – | competition with immobilised ligand | 1 µM | remaining binding | 100% |
| Cc1cc(NC(=O)c2cccc3cc(-c4cccc5[nH]nc(N)c45)ccc23)ccc1F | enzyme activity | inhibitor | – | 0.1 µM | activity vs control | 91% |
| O=C(O)[C@H]1[C@H](Cn2nnc3ccccc3c2=O)CC[C@@H]1C(=O)c1ccc(OCCC2CCOCC2)cc1 | cell-free assay | – | competition with immobilised ligand | 1 µM | remaining binding | 100% |
| O=C1NC(=O)c2cc(Nc3ccc(F)cc3)c(Nc3ccc(F)cc3)cc21 | cell-free assay | – | – | 0.5 µM | remaining signal | 99.6% |
| CC(C)(C)c1nc2c(s1)c1nc(N)ncc1c1ccc(NS(=O)(=O)c3c(F)cccc3F)c(F)c12 | enzyme activity | inhibitor | radiometric | 1 µM | remaining activity | 91% |
| CCCCN(CCCC)C(=O)CN1C[C@@H](c2cc(OC)c3c(c2)OCO3)[C@H](C(=O)O)[C@H]1CC(C)(C)CCC | cell-free assay | – | competition with immobilised ligand | 1 µM | remaining binding | 98.4% |
| CNC(=O)c1cc(Oc2ccc(NC(=O)Nc3ccc(Cl)c(C(F)(F)F)c3)cc2)ccn1 | enzyme activity | inhibitor | – | 10 µM | inhibition | 15% |
| CC(=O)C1=C(C)N(c2cccc(C(F)(F)F)c2)C(=O)N[C@@H]1c1ccc(C#N)nc1 | cell-free assay | – | competition with immobilised ligand | 1 µM | remaining binding | 97.8% |
| CCN(CC)CCNC(=O)c1c(C)[nH]c(/C=C2\C(=O)Nc3ccc(F)cc32)c1C | enzyme activity | inhibitor | – | 0.3 µM | inhibition | -2% |
| CNC(=O)Nc1ccc2c(c1)[C@@]1(CC2)OC(=O)N(CC(=O)N(Cc2ccc(F)cc2)[C@@H](C)C(F)(F)F)C1=O | cell-free assay | – | competition with immobilised ligand | 1 µM | remaining binding | 92% |
| CN(C)c1nccc(-c2cnc3ncccn23)n1 | binding | – | – | 1 µM | remaining binding | 66% |
